High-throughput results: PubChem, several laboratories
Only some compounds are listed: those with a hit (about 2.9% of all), similar ones and a draw of the others.
NS3 helicase inh = HCV NS3 helicase inhibition | NS3 helicase DNA unwinding, Cy5 molecular beacon fluorescence | 0.56% of 290,000 active | AID 1800 | inhibition, % at 10.9 µM;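 active = inhibition above the mean of all tested compounds plus 3 SD, set per campaign, cut at about 35% in these data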;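 also: 0% = DMSO wells and 100% = thioflavine S control wells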
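Measured by: Cy5 fluorescence, 0 and 60 min reads / Assay system: NS3 helicase fragment of HCV / Control set: low DMSO, high thioflavine S at 110 µM / Times: 1 h reaction at 25 °C, ATP-initiated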
APOBEC3A inh = inhibitors of human APOBEC3A DNA deaminase; P31941; 0.41% of 330,000 active; inhibition, % at 20 µM; AID 493011; recombinant A3A, FAM/TAMRA ssDNA deamination fluorescence;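 active = at least 40% inhibition at 20 µM here, with at most 30% in a related deaminase screen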;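 also: plate controls were A3A with DMSO for no effect and wells lacking A3A enzyme for full effect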
Target sequence (P31941 whole entry, looked up): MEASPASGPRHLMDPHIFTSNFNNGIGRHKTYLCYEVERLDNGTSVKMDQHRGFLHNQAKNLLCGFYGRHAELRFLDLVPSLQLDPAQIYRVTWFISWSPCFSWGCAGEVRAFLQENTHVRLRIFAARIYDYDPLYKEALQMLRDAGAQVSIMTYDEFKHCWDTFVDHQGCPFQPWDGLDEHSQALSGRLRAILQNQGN
PRMT1 inh = PRMT1 (human) inhibition, primary screen. Q99873. recombinant PRMT1, activity-based probe fluorescence polarization. inhibition, % at 2.79 µM. 1.3% of 370,000 active;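 active = inhibition above about 21% made by adding two undisclosed values, limit read from the data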
Target sequence (Q99873 whole entry, looked up): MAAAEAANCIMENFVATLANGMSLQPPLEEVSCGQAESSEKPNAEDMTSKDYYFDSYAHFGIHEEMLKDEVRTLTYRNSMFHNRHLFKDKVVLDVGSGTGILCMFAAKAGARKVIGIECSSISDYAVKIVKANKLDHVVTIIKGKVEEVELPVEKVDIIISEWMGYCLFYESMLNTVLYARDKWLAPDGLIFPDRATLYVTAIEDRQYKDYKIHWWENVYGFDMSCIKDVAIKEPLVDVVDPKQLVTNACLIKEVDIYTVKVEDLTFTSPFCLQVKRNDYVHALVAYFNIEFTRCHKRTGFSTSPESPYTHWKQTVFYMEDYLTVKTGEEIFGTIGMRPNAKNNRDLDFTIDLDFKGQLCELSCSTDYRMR
ABHD5-PLIN5 inh = inhibitors of human ABHD5-perilipin-5 interaction. 0.78% of 360,000 active. Split G. princeps luciferase complementation, luminescence, 4 h. Q00G26+Q8WTS1. inhibition, % at 4 µM. AID 602281;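 active = inhibition above the mean inhibition across every tested compound plus 3 SD, cut at about 22% in these data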;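 also: 0% = DMSO only wells and the 100% control is not disclosed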
A3G deaminase = inhibitors of human APOBEC3G DNA deaminase | recombinant A3G, ssDNA deamination FAM/TAMRA fluorescence | inhibition, % at 20 µM | 0.28% of 330,000 active | AID 493012;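 active = inhibition of at least 40% at 20 µM, with no more than 30% in the related APOBEC3A deaminase screen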;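 also: plate controls were DMSO wells with A3G for no effect and wells lacking A3G enzyme for full effect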
HCV core dimer = blocks dimerization of HCV core protein; TR-FRET GST/Flag-core106 dimerization, 1536-well; inhibition, % at 5 µM; 0.33% of 300,000 active;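 active = inhibition above the mean of all tested compounds plus 3 SD, set per screening campaign, cut at about 45% in these data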
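Test system: GST/Flag-tagged HCV core106 proteins; Medium: KF-containing HEPES buffer, pH 7.45, DTT, CHAPS, BSA; Times: compound-protein-antibody incubation 4 h at 22.5 °C; Detection: TR-FRET 671 and 617 nm emission; Benchmarks: wells lacking GST-core106 and wells with excess unlabelled core106.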
ABHD5 PLIN5 conf = confirmation of human ABHD5-PLIN5 interaction inhibitors | shares compounds with ABHD5-PLIN5 inh | biochemical ABHD5-PLIN5 interaction, luminescence | inhibition, % at 4 µM | 67% of 2,200 active | AID 651612; in the data active = inhibition above about 23%;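 also: 0% = DMSO vehicle wells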
HNF4 counter = HNF4 split-luciferase signal hit, counter-screen | shares compounds with ABHD5-PLIN5 inh | HNF4 dimerization, luminescence, biochemical | inhibition, % at 4 µM | 77% of 2,200 active | AID 651674;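 active = mean inhibition across replicate wells exceeding the computed hit threshold, cut at about 13% in these data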;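 also: light from luciferase halves that rejoin when HNF4 fusion proteins dimerize; 0% = DMSO only wells and the 100% control is not given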
PRMT1 confirm = PRMT1 (human) inhibition, FP confirmation; shares compounds with PRMT1 inh; recombinant His-PRMT1, activity-based probe fluorescence polarization; inhibition, % at 2.79 µM; 42% of 3,300 active;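 active = mean inhibition across replicates above the hit cutoff derived for the earlier primary screen, cut at about 22% in these data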
* marks the source's active call; other numbers are inactive results; . = no result shown.

SMILES	NS3 helicase inh	APOBEC3A inh	PRMT1 inh	ABHD5-PLIN5 inh	A3G deaminase	HCV core dimer	ABHD5 PLIN5 conf	HNF4 counter	PRMT1 confirm
O=S(=O)(C/C(=C/CO)S(=O)(=O)c1ccccc1)c1ccccc1	10	-5	29*	65*	-5	-2	95*	92*	7
O=C(CN1C(=O)COc2ccccc21)NCCCN1CCOCC1	3	-4	3	3	-9	-12	.	.	.
Cc1ccc(-c2cc(C(=O)NCc3ccco3)c3ccccc3n2)o1	22	75	48*	44*	70	66*	16	30*	9
Cc1sc(NC(=O)CSc2n[nH]c(N)n2)c(C#N)c1C	.	.	0	-5	.	.	.	.	.
Cc1cc(OCC(=O)C(C)(C)C)c2c(-c3ccccc3)cc(=O)oc2c1	-9	-1	-8	-4	-5	-3	.	.	.
Cc1cccc2c(-c3ccccc3)cc(=O)[nH]c12	5	-1	-1	3	-3	0	.	.	.
CCCCn1nnnc1C1(C)CCC(=O)N1CCOc1ccccc1 (centres undefined)	.	.	3	1	.	.	.	.	.
C=CCn1c(SCC(=O)NCC2CCCO2)nc2scc(-c3ccco3)c2c1=O (centres undefined)	23	3	26*	34*	0	2	34*	82*	5
COc1ccc(NC(=O)c2cc(-c3ccccn3)nc3ccccc23)cc1S(=O)(=O)N(C)C	.	1	3	-1	-3	.	.	.	.
COc1ccccc1C#Cc1cnc2c(c1)C(=O)N([C@H](C)CO)C[C@@H](C)[C@@H](CN(C)C(=O)c1ccc3c(c1)OCO3)O2	.	.	-1	10	.	.	.	.	.
Nc1ccccc1SC(CC(=O)c1ccccc1)c1ccc([N+](=O)[O-])cc1 (centres undefined)	.	.	83*	71*	.	.	70*	85*	61*
COc1cccc(/C=N/n2c(N)c(S(=O)(=O)c3cccs3)c3nc4ccccc4nc32)c1OC	-3	-1	0	-2	-5	11	.	.	.
Cc1ccc(C(=O)Nc2nc(-c3ccco3)c(-c3ccco3)s2)o1	.	96	38*	28*	96	.	17	17*	29*
Cc1ccc(S(=O)(=O)N2C3CC(c4ccccc4)N(S(=O)(=O)c4cccc(Cl)c4)CC3C(=O)C[C@H]2c2ccccc2)cc1 (some centres undefined)	.	.	-1	-3	.	.	.	.	.
Cc1ccc(OCC(=O)N2N=C(c3ccc(Cl)cc3)CC2c2ccco2)c([N+](=O)[O-])n1 (centres undefined)	14	-1	2	24*	-5	27	7	14*	.
O=C(O)c1ccc(Nc2cc(Cl)c3nonc3c2[N+](=O)[O-])cc1	18	3	63*	31*	7	1	63*	95*	32*
C=CCOC(=O)C1=C(C)NC(SCC(=O)Nc2nccs2)=C(C#N)C1c1ccc(Cl)cc1 (centres undefined)	12	3	6	-7	-1	33	.	.	.
COc1ccc(/C=C2/CCC(CN3CCOCC3)C2=O)cc1 (centres undefined)	.	.	53*	69*	.	.	100*	107*	61*
O=C1N2CCCc3cccc(c32)C12Nc1ccccc1S2 (centres undefined)	0	.	40*	61*	.	.	-4	-4	23*
C/C=C/c1ccc(O)c(OC)c1	.	-3	-3	-4	3	3	.	.	.
CCOC(=O)CC(S(=O)(=O)c1ccccc1)S(=O)(=O)c1ccccc1	.	.	79*	52*	.	.	38*	89*	58*
O=c1c([N+](=O)[O-])cn(Cc2ccccc2)c(=O)n1Cc1ccccc1	.	.	-3	4	.	.	.	.	.
O=S(=O)(Nc1nc2c(s1)CCCC2)c1ccc2ccccc2c1	-10	-5	-1	-4	-6	17	.	.	.
Cc1ccc(/C=C/C(=O)NCc2ccc(S(N)(=O)=O)cc2)o1	6	.	42*	47*	.	.	46*	57*	81*
CC(=O)NS(=O)(=O)c1ccc(NC(=O)/C=C/c2ccc(C)o2)cc1	-9	7	27*	28*	0	-8	50*	62*	77*
SMILES	NS3 helicase inh	APOBEC3A inh	PRMT1 inh	ABHD5-PLIN5 inh	A3G deaminase	HCV core dimer	ABHD5 PLIN5 conf	HNF4 counter	PRMT1 confirm
CCCC(=O)OCCNc1cc(Sc2nccn2C)c2nonc2c1[N+](=O)[O-]	-9	.	72*	28*	.	4	56*	109*	40*
CCOC(=O)c1c(C)[nH]c(C(=O)COC(=O)c2cc(C)oc2C)c1C	.	-2	0	-1	6	.	.	.	.
CN(C)CCCC(=O)c1ccc2c(c1)OCO2	4	-1	-1	0	-4	-1	.	.	.
O=C(Nc1ccccc1)c1nnsc1S(=O)c1ccc(Cl)cc1 (centres undefined)	-6	2	81*	34*	9	1	90*	106*	88*
CCC(=O)OCCNc1cc(Sc2nc3ccccc3[nH]2)c2nonc2c1[N+](=O)[O-]	-38	.	84*	43*	.	-2	63*	111*	76*
CCC1c2ccccc2C(=O)C1C(N)=O (centres undefined)	.	.	-3	-7	.	.	.	.	.
O=C(O)/C=C/C(=O)c1ccc2c(c1)NC(=O)CO2	16	1	35*	90*	15	-12	91*	105*	47*
Cc1sc(C(C2C(=O)CC(C)(C)CC2=O)C2C(=O)CC(C)(C)CC2=O)cc1[N+](=O)[O-]	20	5	26*	56*	13	1	92*	89*	45*
O=C(CSc1nnc(-c2ccccc2)n1-c1ccccc1)NN=C/C=C\c1ccccc1[N+](=O)[O-]	.	.	-11	.	.	.	.	.	.
Oc1ccc(Cl)cc1N=Cc1sc2ccccc2c1Cl	10	.	4	-5	.	2	.	.	.
Cc1ccc(-n2sc3cc(F)ccc3c2=O)c(C)c1	.	.	92*	66*	.	.	63*	116*	81*
Oc1c(CN2CCOCC2)cc(CN2CCOCC2)c(O)c1CN1CCOCC1	.	.	72*	55*	.	.	79*	108*	77*
CCCSc1cc(NCCOC(=O)CCC)c([N+](=O)[O-])c2nonc12	-3	2	21	-22	-6	4	.	.	.
CC1CCC/C(=C\c2ccc(O)cc2)C1=O (centres undefined)	.	-5	5	-2	-4	-2	.	.	.
O=[N+]([O-])c1c(Nc2cccc(O)c2)cc(Cl)c2nonc12	-30	-2	60*	52*	-8	26	71*	95*	58*
